Square brackets hold non-standard residues; d marks the D form. Peptide text beside a SMILES is read from it. * marks the point of attachment. AMC = Cc1cc(=O)oc2cc(N*)ccc12; Pip = O=C(O)[C@@H]1CCCCN1; Cbz = O=C(OCc1ccccc1)*; AEEA = NCCOCCOCC(=O)O
Assays:
APCE [1] = molecular target: T1, APCE (Homo sapiens, UniProt Q12884); test: APCE inhibition, fluorogenic substrate Z-Gly-Pro-AMC; format: biochemical; conditions: for inhibitory effect on APCE: result in words
T1 sequence (Q12884 24-760 limits assumed): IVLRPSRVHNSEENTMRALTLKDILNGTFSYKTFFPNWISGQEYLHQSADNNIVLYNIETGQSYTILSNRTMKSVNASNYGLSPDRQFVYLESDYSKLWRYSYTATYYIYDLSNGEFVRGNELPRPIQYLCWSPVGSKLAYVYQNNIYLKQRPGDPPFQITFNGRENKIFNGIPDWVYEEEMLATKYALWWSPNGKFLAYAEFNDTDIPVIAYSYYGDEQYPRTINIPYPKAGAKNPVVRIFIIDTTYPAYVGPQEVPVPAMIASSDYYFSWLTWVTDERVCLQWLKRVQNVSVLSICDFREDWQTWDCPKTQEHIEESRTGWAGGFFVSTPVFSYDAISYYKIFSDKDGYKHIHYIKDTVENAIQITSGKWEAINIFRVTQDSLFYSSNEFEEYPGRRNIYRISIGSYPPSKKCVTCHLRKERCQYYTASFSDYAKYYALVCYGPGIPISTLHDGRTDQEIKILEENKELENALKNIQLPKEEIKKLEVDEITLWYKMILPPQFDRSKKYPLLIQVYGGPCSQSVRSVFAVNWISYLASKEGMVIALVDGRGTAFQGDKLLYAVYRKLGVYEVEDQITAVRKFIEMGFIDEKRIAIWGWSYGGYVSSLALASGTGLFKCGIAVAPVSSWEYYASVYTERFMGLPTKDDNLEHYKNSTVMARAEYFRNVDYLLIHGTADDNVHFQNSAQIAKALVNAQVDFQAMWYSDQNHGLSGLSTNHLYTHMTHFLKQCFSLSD
Method in brief: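 Human-plasma-purified APCE in 25 mM sodium phosphate, pH 7.5, with 1.0 mM EDTA and 4% methanol; 20 min at 22 °C. Z-Gly-Pro-AMC at five concentrations (10–500 μM range) crossed with four inhibitor concentrations around the expected Ki. Released AMC followed over time (ex 360/em 460 nm) against an AMC standard curve. Competitive mode set by Lineweaver–Burk; Ki from competitive-equation fit, best fit ± standard error.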

APCE [2] = molecular target: T1, APCE; test: Cleavage of inhibitor by APCE during incubation; format: biochemical; conditions: for hydrolysis of inhibitor by APCE: lengthy incubations with APCE
APCE [3] = molecular target: T1, APCE; test: Kinetics of fluorogenic substrate cleavage by APCE; format: biochemical; conditions: for kcat, APCE / Km: pH 7.5, 22 °C, 20 min; for Km: read-out: Km, APCE
recombinant FAP = conditions: cited from earlier work
DPPIV [4] = molecular target: T2, DPPIV (Homo sapiens, UniProt P27487); test: Kinetics of fluorogenic substrate cleavage by DPPIV; format: biochemical
T2 sequence (P27487 whole entry, species assumed): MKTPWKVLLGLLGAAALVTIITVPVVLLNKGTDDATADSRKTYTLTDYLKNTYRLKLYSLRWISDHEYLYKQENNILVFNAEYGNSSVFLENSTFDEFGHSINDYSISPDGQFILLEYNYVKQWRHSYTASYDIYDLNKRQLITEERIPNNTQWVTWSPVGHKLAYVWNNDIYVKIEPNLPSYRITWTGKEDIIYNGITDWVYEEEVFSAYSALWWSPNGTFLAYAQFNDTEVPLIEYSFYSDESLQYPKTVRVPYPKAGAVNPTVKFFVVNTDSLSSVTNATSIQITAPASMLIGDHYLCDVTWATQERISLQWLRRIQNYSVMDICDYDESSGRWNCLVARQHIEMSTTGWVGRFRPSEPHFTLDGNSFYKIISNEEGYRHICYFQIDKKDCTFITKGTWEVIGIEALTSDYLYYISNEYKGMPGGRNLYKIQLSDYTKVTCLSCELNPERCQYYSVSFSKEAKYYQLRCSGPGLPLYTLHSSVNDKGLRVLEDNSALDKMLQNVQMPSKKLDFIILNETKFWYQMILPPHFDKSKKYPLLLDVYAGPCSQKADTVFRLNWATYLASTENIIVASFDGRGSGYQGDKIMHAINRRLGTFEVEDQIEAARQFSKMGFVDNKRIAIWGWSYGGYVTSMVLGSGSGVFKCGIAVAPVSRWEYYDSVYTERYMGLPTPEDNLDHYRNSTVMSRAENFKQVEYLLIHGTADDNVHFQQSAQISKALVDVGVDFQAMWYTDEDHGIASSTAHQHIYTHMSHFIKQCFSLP

FAP = conditions: read-out: Ki for FAP; cited from earlier work
DPPIV [5] = molecular target: T2, DPPIV; conditions: read-out: Ki for DPPIV; cited from earlier work
[6] = tested on: CSCC[C@H](N)C(=O)N[C@@H](CCC(=O)O)C(=O)N1CCC[C@H]1C(=O)N[C@@H](CC(C)C)C(=O)NCC(=O)N[C@@H](CCCNC(=N)N)C(=O)N[C@@H](CCC(N)=O)C(=O)N[C@@H](CC(C)C)C(=O)N[C@H](C(=O)N[C@@H](CO)C(=O)NCC(=O)N1CCC[C@H]1C(=O)Nc1ccc2c(C)cc(=O)oc2c1)[C@@H](C)O; test: Kinetics of fluorogenic substrate cleavage by APCE; format: biochemical, human; conditions: other: pH 7.5, 22 °C, 20 min
[7] = tested on: CSCC[C@H](N)C(=O)N[C@@H](CCC(=O)O)C(=O)N1CCC[C@H]1C(=O)N[C@@H](CC(C)C)C(=O)NCC(=O)N[C@@H](Cc1c[nH]c2ccccc12)C(=O)N[C@@H](CCC(N)=O)C(=O)N[C@@H](CC(C)C)C(=O)N[C@H](C(=O)N[C@@H](CO)C(=O)NCC(=O)N1CCC[C@H]1C(=O)Nc1ccc2c(C)cc(=O)oc2c1)[C@@H](C)O; test: Kinetics of fluorogenic substrate cleavage by APCE; format: biochemical, human; conditions: other: pH 7.5, 22 °C, 20 min

Q: With `CC(C)[C@H](NC(=O)[C@H](CCC(N)=O)NC(=O)[C@H](CCC(=O)O)NC(=O)[C@H](CCC(N)=O)NC(=O)[C@H](CC(N)=O)NC(=O)[C@@H]1CCCCN1C(=O)CNC(=O)COCCOCCNC(=O)CNC(=O)[C@@H](N)Cc1ccccc1)C(=O)O` [Inhibitor 3, FG-peg-G-pipecolinyl-NQEQV] (H-FG[AEEA]G[Pip]NQEQV-OH; N-terminus assumed) as the molecule, how does the “change of Ki relative to inhibitor 2 (P7 Arg replaced with Gly)” value (APCE [1]; printed as Ki reduced) read?
A: ~4 fold

Q: With `CC(C)[C@H](NC(=O)[C@H](CCC(N)=O)NC(=O)[C@H](CCC(=O)O)NC(=O)[C@H](CCC(N)=O)NC(=O)[C@H](CC(N)=O)NC(=O)[C@@H]1CCCCN1C(=O)CNC(=O)COCCOCCNC(=O)[C@H](CCCNC(=N)N)NC(=O)[C@@H](N)Cc1ccccc1)C(=O)O` [Inhibitor 2, FR-peg-G-pipecolinyl-NQEQV] (H-FR[AEEA]G[Pip]NQEQV-OH; N-terminus assumed) as the molecule, how does the “fraction of inhibitor cleaved by APCE” value (APCE [2]; 1 h incubation, LC/MS) read?
A: ~6%

Q: And the “hydrolysis of inhibitor by APCE” value (APCE [2])?
A: slowly hydrolyzed

Q: For `Cc1cc(=O)oc2cc(NC(=O)[C@@H]3CCCN3C(=O)CNC(=O)OCc3ccccc3)ccc12` [Z-GP-AMC, benzyloxycarbonyl- (Z-) Gly-Pro-AMC] (Cbz-Gly-Pro-{AMC}), which “kcat, APCE” value (APCE [3]) is on record?
A: 0.607 ± 0.02 s⁻¹

Q: And the Km (APCE [3])?
A: 90 ± 9 µM

Q: What about the “increase in catalytic efficiency of recombinant FAP as opposed to Gly-Pro-AMC” value (recombinant FAP) of the same molecule?
A: ~18 fold

Q: With FR-peg-G-pipecolinic acid as the molecule, how does the “inhibitory effect on APCE” value (APCE [1]) read?
A: neither of which appeared to have any inhibitory effect

Q: Which “kcat, APCE” value (APCE [3]) does the source give for `Cc1cc(=O)oc2cc(NC(=O)[C@@H]3CCCN3C(=O)CN)ccc12` [GP-AMC, Gly-Pro-7-amido-4-methylcoumarin] (H-Gly-Pro-{AMC}) here?
A: 0.485 ± 0.0183 s⁻¹

Q: What about the Km (APCE [3]) of the same molecule?
A: 455 ± 42 µM

Q: And the “kcat/Km of APCE lower than the other three substrates” value (APCE [3]; vs MEPLGRQLTSGP-AMC, MEPLGWQLTSGP-AMC, Z-GP-AMC)?
A: 6–51 fold

Q: What about the “kcat/Km of DPPIV higher than that of APCE” value (DPPIV [4]) of the same molecule?
A: ~30 fold

Q: What about the “kcat, DPPIV” value (DPPIV [4]; pH 7.5, 22 °C, 20 min) of the same molecule?
A: 1.985 ± 0.102 s⁻¹

Q: What about the Km (DPPIV [4]; read-out: Km, DPPIV, pH 7.5, 22 °C, 20 min) of the same molecule?
A: 63 ± 6 µM

Q: Which “inhibitory effect on APCE” value (APCE [1]) does the source give for NQEQV here?
A: neither of which appeared to have any inhibitory effect

Q: With `CC(=O)NCC(=O)N1CCCC1C#N` (stereo not drawn) [acetyl-Gly-Pro-nitrile] as the molecule, how does the Ki (FAP) read?
A: 6.8 µM

Q: And the Ki (DPPIV [5])?
A: 61 µM

Q: Which “hydrolysis of inhibitor by APCE” value (APCE [2]) does the source give for `CC(C)C[C@H](NC(=O)[C@H](CCC(N)=O)NC(=O)[C@H](CCCNC(=N)N)NC(=O)[C@@H](N)Cc1ccccc1)C(=O)N[C@H](C(=O)N[C@@H](CO)C(=O)NCC(=O)N1CCCC[C@H]1C(=O)N[C@@H](CC(N)=O)C(=O)N[C@@H](CCC(N)=O)C(=O)N[C@@H](CCC(=O)O)C(=O)N[C@@H](CCC(N)=O)C(=O)N[C@H](C(=O)O)C(C)C)[C@@H](C)O` [Inhibitor 1, FRQLTSG-pipecolinyl-NQEQV] (H-FRQLTSG[Pip]NQEQV-OH; N-terminus assumed) here?
A: slowly hydrolyzed

Q: With APCE (Homo sapiens) as the molecule, how does the Km [6] read?
A: 21 ± 2 µM

Q: What about the kcat [6] of the same molecule?
A: 1.17 ± 0.0383 s⁻¹

Q: What about the kcat/Km [6] of the same molecule?
A: 55000 M⁻¹ s⁻¹

Q: What about the Km [7] of the same molecule?
A: 70 ± 6 µM

Q: And the kcat [7]?
A: 0.922 ± 0.025 s⁻¹

Q: And the kcat/Km [7]?
A: 13200 M⁻¹ s⁻¹

Q: With `N=C(N)NCCC[C@H](NC(=O)[C@@H](N)Cc1ccccc1)C(=O)NCCOCCOCC(=O)NCC(=O)N1CCCC[C@H]1C(N)=O` [Inhibitor 11, FR-peg-G-pipecolinamide] (H-FR[AEEA]G[Pip]-NH2; N-terminus assumed) as the molecule, how does the “inhibitory effect on APCE” value (APCE [1]) read?
A: lacked inhibitory properties
